Reference: ChEMBL document CHEMBL4823242, “Cytotoxic Naphthoquinone Analogues, Including Heterodimers, and Their Structure Elucidation Using LR-HSQMBC NMR Experiments” (J Nat Prod, 2021)

Tests used:
Format in all cases: functional, cell-based
[1] = test system: OVCAR-3; experiment: Cytotoxicity against human OVCAR-3 cells after 72 hrs by Cell Titer-Blue cell viability assay; settings: OVCAR-3, 72 h
Summary of the method: (§1)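 Cells kept at 37 °C, 5% CO2 in RPMI 1640 with 10% FBS, penicillin 100 units/mL and streptomycin 100 μg/mL. Log-phase cells harvested by trypsin, washed twice, seeded at 5,000 per well and left overnight. DMSO-dissolved samples diluted and added, then 72 h at 37 °C. Viability read by CellTiter-Blue absorbance. IC50 is the concentration giving 50% growth relative to DMSO control.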

[2] = test system: MDA-MB-435; experiment: Cytotoxicity against human MDA-MB-435 cells after 72 hrs by Cell Titer-Blue cell viability assay; settings: MDA-MB-435, 72 h; summary of the method: as §1
[3] = test system: MDA-MB-231; experiment: Cytotoxicity against human MDA-MB-231 cells after 72 hrs by Cell Titer-Blue cell viability assay; settings: MDA-MB-231, 72 h; summary of the method: as §1

Work on `CCc1c(OC)cc2c(c1O)C(=O)C=C(OC)C2=O` yielded an IC50 [1] of 7.3 µM, an IC50 [2] of 2.1 µM and an IC50 [3] of 7.8 µM.

For `CCc1c(OC)cc2c(c1O)C(=O)C[C@@H](OC)[C@H]2O`, the IC50 [1] was over 25 µM, the IC50 [2] was over 25 µM and the IC50 [3] was over 25 µM.

Work on `COC1=CC(=O)c2c(cc(OC)c(C)c2O)C1=O` yielded an IC50 [1] of 9.6 µM, an IC50 [2] of 3.2 µM and an IC50 [3] of 15 µM.

Work on `COC1=CC(=O)c2c(cc(OC)c(C(C)OC(C)=O)c2O)C1=O` (racemic) yielded an IC50 [1] of 0.9 µM, an IC50 [2] of 0.7 µM and an IC50 [3] of 6.2 µM.

`COC1=CC(=O)c2c(cc(OC)c(C(C)C3=C(O)C(=O)c4cc(OC)cc(O)c4C3=O)c2O)C1=O` (racemic) showed an IC50 [1] of 17 µM, an IC50 [2] of 3.6 µM and an IC50 [3] of 20 µM.

`CCc1c(OC)cc2c(c1O)C(=O)C(C(C)c1c(OC)cc3c(c1O)C(=O)C=C(OC)C3=O)=C(O)C2=O` (racemic) was tested, and the IC50 [1] was 18 µM, the IC50 [2] was 15 µM and the IC50 [3] was 17 µM.

In the case of `COC1=CC(=O)c2c(cc(OC)c(C(C)OC)c2O)C1=O` (racemic), the IC50 [1] is reported as 13 µM, the IC50 [2] is reported as 3.4 µM and the IC50 [3] is reported as 12 µM.

Molecule `COC1=CC(=O)c2c(cc(OC)c(C(C)O)c2O)C1=O` (racemic) has an IC50 [1] of 7.9 µM, an IC50 [2] of 3 µM and an IC50 [3] of 12 µM.

Molecule `COC1=CC(=O)c2c(cc(OC)c(C(C)C3=C(O)C(=O)c4cc(O)c(C(C)=O)c(O)c4C3=O)c2O)C1=O` (racemic) [KIRSCHSTEININ] has an IC50 [1] of 6.6 µM, an IC50 [2] of 2.2 µM and an IC50 [3] of 4.4 µM.

For `CC(=O)O[C@H]1C(=O)[C@@]2(C)[C@H]([C@H](OC(=O)c3ccccc3)[C@]3(O)C[C@H](OC(=O)[C@H](O)[C@@H](NC(=O)c4ccccc4)c4ccccc4)C(C)=C1C3(C)C)[C@]1(OC(C)=O)CO[C@@H]1C[C@@H]2O` [PACLITAXEL], the IC50 [1] was 0.0051 µM and the IC50 [3] was 0.0002 µM.
